Sampled rows, rich in hits. Any-hit rate of the full collection: about 1.9%.
Casp6 inh = blocks human caspase-6 cleavage activity; inhibition, % at 12.5 µM; purified caspase-6, Z-VEID-R110 cleavage fluorescence; P55212; actives 0.53% (n = 350,000); AID 686996;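 active = mean inhibition across replicates at least about 35%, with every replicate also reaching that limit, limit read from the data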;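 also: 0% = median of neutral control wells and 100% = no fluorescence left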
MBD2 DNA inh = MBD2-methylated oligo binding inhibition; TR-FRET, MBD2 binding to methylated oligonucleotide; inhibition, % at 4.4 µM; actives 0.31% (n = 370,000); in the data active = inhibition above about 13%
UHRF1 MBD2 ctr = human UHRF1 methylated DNA binding inhibitors; inhibition, % at 4.4 µM; actives 0.75% (n = 370,000); AID 687016; UHRF1 binding to methylated oligo, TR-FRET;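 also: UHRF1 SRA domain binding a hemimethylated CpG hairpin DNA probe; 0% = median of test compound wells and 100% = reference inhibitor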
LEDGF integ inh = blocks HIV-1 LEDGF/p75-dependent DNA integration; inhibition, % at 3.7 µM; TR-FRET IN-LEDGF/p75 DNA integration, Eu/Cy5; actives 0.64% (n = 370,000);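 active = inhibition above the screen-wide mean plus 3 SD, cut at about 13% in these data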;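 also: signal is the Cy5 over europium emission ratio at 671 and 618 nm; 0% = plate median of compound wells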
TDP2 inh = TDP2 (human) inhibition, absorbance primary screen; O95551; recombinant TDP2, T5PNP hydrolysis, p-nitrophenol absorbance 415 nm; inhibition, % at 12.8 µM; actives 0.34% (n = 370,000); AID 720702;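 active = inhibition above the mean of all tested compounds plus 3 SD, set per campaign, cut at about 25% in these data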;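 also: 0% = DMSO with enzyme and 100% = buffer with substrate but no TDP2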
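System: recombinant human TDP2 / Amount: 120 nM TDP2 per well / Also added: 5 mM T5PNP chromogenic substrate / Doses: 12.8 µM single point, 1% DMSO / Incubation: 2 h at 37 °C / Detection: p-Nitrophenol epi absorbance / Evaluation: % inhibition relative to enzyme-containing and enzyme-free wells / Repeats: singlicate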
NSD2 inh = inhibitors of human histone methyltransferase NSD2; inhibition, % at 12.5 µM; O96028; AID 743445; actives 0.54% (n = 310,000); NSD2 peptide methylation, AlphaScreen, 120 min; in the data active = inhibition above about 50%
UHRF1 DNA bind = UHRF1 methyl-oligo binding inhibition as MBD2 counter-screen; UHRF1 binding to methylated oligonucleotide, TR-FRET; actives 25% (n = 1,000); AID 720530; shares compounds with MBD2 DNA inh; inhibition, % at 4.4 µM;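 also: UHRF1 SRA domain binding a labeled hemimethylated CpG hairpin DNA; 0% = vehicle only and 100% = reference inhibitor with vehicle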
MBD2 DBD conf = confirmation of human MBD2-DBD methylated oligonucleotide binding inhibitors; actives 26% (n = 1,000); TR-FRET MBD2-DBD binding to methylated oligonucleotide; inhibition, % at 4.4 µM; shares compounds with MBD2 DNA inh; in the data active = inhibition above about 14%
An asterisk follows results filed as active; / = no result given. Rule as the data show it, unless noted: active = inhibition above about 21%; inactive = the rest.

SMILES | Casp6 inh | MBD2 DNA inh | UHRF1 MBD2 ctr | LEDGF integ inh | TDP2 inh | NSD2 inh | UHRF1 DNA bind | MBD2 DBD conf
COc1cc(NC(=O)c2ccc(OC)c([N+](=O)[O-])c2)ccc1NC(=O)c1ccco1 | 1.7 | 18.4* | -2.9 | 0.7 | 9.2 | -0.8 | 8.1 | 1.9
Cc1ccc(-c2ccc3c(c2)O[C@H](CN(C)Cc2ccccn2)[C@H](C)CN([C@@H](C)CO)S3(=O)=O)cc1 | 1.5 | / | / | / | / | / | / | /
CCOC(=O)Cc1csc(NC(=O)CSc2nnc(C(C)C)n2CC)n1 | / | -0.2 | -0.3 | -1.8 | 1.2 | -1.6 | / | /
Cn1c(-c2ccccc2)cc(=O)n1-c1ccccc1 | -7.9 | 62.5* | -1.4 | -0.6 | 7.7 | -1.0 | 6.1 | 4.0
CCOC(=O)Nc1ccc2c(c1)N(C(=O)CCN(C)C)c1ccccc1CC2 | 4.6 | 0.9 | -0.9 | -1.3 | 5.7 | -2.0 | / | /
Cc1onc(-c2c(Cl)cccc2Cl)c1C(=O)NCCc1ccc(S(N)(=O)=O)cc1 | 1.0 | 14.3* | 32.3* | 2.5 | -4.8 | -1.7 | 0.9 | 5.3
NS(=O)(=O)c1ccc(CCNC(=O)c2ccc3nccnc3c2)cc1 | 15.0 | 15.0* | 18.3 | 3.1 | 7.1 | 0.1 | 34.4* | 26.1*
CCN(CC)C(=O)c1cc2c(=O)c3cc(F)ccc3oc2nc1C | 16.4 | 19.2* | 1.1 | 1.8 | -5.8 | -4.6 | 5.0 | 5.5
CN(C)C(=O)c1cccc(-c2ccccc2[C@H]2[C@@H](C#N)N(C(=O)C3CCC3)[C@H]2CO)c1 | -2.4 | / | / | / | / | / | / | /
CCN(CC)C(=S)NC(=O)c1ccc(F)cc1 | -1.2 | 26.7* | -1.4 | 1.8 | -11.4 | 1.3 | 2.9 | 4.0
O=C(Cn1cc(COc2cccc([N+](=O)[O-])c2)nn1)c1ccc(O)cc1 | -2.6 | 13.3* | 21.3* | 5.7 | 1.6 | / | 10.6 | 9.3
C=C(C)C(=O)Nc1cccc(C2=NOC3(C2)C[C@H](C(N)=O)N(C(=O)COc2ccc(Cl)cc2)C3)c1 (stereo partly drawn) | 51.5* | 51.2* | 69.4* | 16.2* | -0.6 | / | 87.8* | 69.4*
O=C(C[C@@H]1CC[C@H]2[C@@H](COC[C@H](O)CN2CCc2ccccc2)O1)NCc1ccc(Oc2ccccc2)cc1 | -1.6 | / | / | / | / | / | / | /
CCN(CC)CCNc1nc2cc(OC)c(OC)cc2c2nc(-c3ccccc3)nn12 | / | 31.3* | 38.1* | -4.5 | 4.7 | 0.8 | 33.5* | 25.1*
CO[C@@H]1CN(C)C(=O)c2ccc(NC(C)=O)cc2OC[C@H](C)N(Cc2ccccc2C(=O)O)C[C@H]1C | 1.2 | / | / | / | / | / | / | /
C=C(C)C(=O)Nc1cccc(C2=NOC3(C2)C[C@@H](C(N)=O)N(C(=O)c2cc([N+](=O)[O-])cc([N+](=O)[O-])c2C)C3)c1 (stereo partly drawn) | 23.1 | 17.9* | 33.6* | 9.2 | -7.7 | / | 24.1* | 12.4
Cc1ccc(S(=O)(=O)Nc2ccc3cn[nH]c3c2)cc1C | -3.1 | 9.8 | 3.5 | -6.0 | -2.8 | 48.8 | / | /
CC(C)C[C@@H](CN1CCC[C@H]1CN1C(=O)C(=O)NC[C@@H]1Cc1ccc(O)cc1)N1C[C@H](Cc2ccccc2)N(CC2CCCCC2)C(=O)C1=O | -0.6 | 17.1* | 25.4* | 8.5 | -5.2 | / | 7.5 | 2.5
CCCCOCCCNS(=O)(=O)Cc1ccccc1 | / | 19.6* | -0.1 | -1.0 | -6.0 | 6.9 | 2.9 | 0.8
CCN1CCN(C(=O)Nc2ccccc2OC)CC1 | / | 14.1* | -0.8 | 1.3 | 6.7 | 3.9 | 3.4 | 2.4
CO[C@H]1CN(C)C(=O)c2cc(NC(=O)C3CCC3)ccc2OC[C@@H](C)N(CC2CCCCC2)C[C@@H]1C | -0.1 | / | / | / | / | / | / | /
O=C(O)c1cccc2c3c([nH]c12)CCCC3 | 12.9 | 18.1* | 0.5 | -3.0 | -0.6 | 2.3 | 5.1 | 2.5
CCOc1cc(N2CCOCC2)c(OCC)cc1NC(=O)COC(=O)c1cc(C)oc1C | / | 15.4* | 4.0 | -6.4 | -1.7 | 1.7 | 13.4 | 3.1
CNC(=S)N(Cc1cc2cc(OC)c(OC)cc2[nH]c1=O)C1CCCC1 | 0.9 | 19.5* | 2.0 | -1.8 | 9.1 | 1.8 | 11.3 | 3.2
N#Cc1cccc(NC(=O)c2cc(C3CCCCN3C(=O)c3ccc4c(c3)CCO4)on2)c1 (stereo not drawn) | -2.2 | 53.2* | 12.0 | -1.4 | -3.5 | -0.3 | 4.3 | 3.3
SMILES | Casp6 inh | MBD2 DNA inh | UHRF1 MBD2 ctr | LEDGF integ inh | TDP2 inh | NSD2 inh | UHRF1 DNA bind | MBD2 DBD conf
C[C@@H]1CN([C@H](C)CO)C(=O)c2cc(-c3cccc(C#N)c3)cnc2O[C@H]1CN(C)C(=O)c1ccccn1 | -1.5 | / | / | / | / | / | / | /
C/C=C/c1ccc([C@H]2[C@@H](CO)N(S(C)(=O)=O)[C@H]2CN(CCC)C(C)=O)cc1 | 1.3 | / | / | / | / | / | / | /
COc1ccccc1NC(=O)N(C)C[C@@H]1OCc2cn(nn2)CCCC(=O)N([C@H](C)CO)C[C@@H]1C | 0.0 | / | / | / | / | / | / | /
CN(C)[C@H]1CCN(c2ccc3c(c2)O[C@@H]2CCN(C2)S3(=O)=O)C1 | / | 17.6* | 16.1 | -0.4 | 3.6 | / | 8.8 | 7.5
C=CCN1[C@H](C#N)[C@@H](c2ccc(C#Cc3cccc(OC)c3)cc2)[C@H]1CO | / | 14.8* | 17.4 | -2.0 | 8.8 | / | 5.4 | 8.1
Cc1cc(C)c2nc3nc(C)c(C)cc3c(N)c2c1 | -34.4 | 21.5* | 25.5* | -0.8 | 2.9 | 2.4 | 41.4* | 37.6*
COc1cc(OC)cc(-c2sc3ccc(OC)cc3c2C#CC2(N)CCCCC2)c1 | -4.6 | 13.9* | 28.8* | 8.8 | 8.5 | / | 3.1 | 6.7
COC(=O)c1ccc(NC(=O)COc2ccc(S(=O)(=O)N3CCCCC3)cc2)cc1 | / | 1.6 | -0.5 | -1.4 | 6.9 | 0.6 | / | /
O=S(=O)(N[C@H]1CC[C@H](CCn2cc(C3(O)CCCC3)nn2)O[C@H]1CO)c1ccc(Cl)cc1 | 0.0 | / | / | / | / | / | / | /
CC(C)Oc1ccc(C(CCNCc2ccc(O)cc2)c2ccccc2)cc1 (stereo not drawn) | -1.0 | 65.2* | -2.2 | -3.4 | -12.6 | 17.9 | 3.3 | 5.5
CN(C)C(=O)C[C@H]1C=C[C@H](NS(=O)(=O)c2ccccc2)[C@@H](CO)O1 | -1.0 | / | / | / | / | / | / | /
CCOc1ccc(N=Nc2c(C)noc2C)cc1 | 4.5 | 18.2* | 26.2* | 3.1 | 0.2 | -2.4 | 11.8 | 2.4
Cc1ccc(S(=O)(=O)NNC(=O)c2ccncc2)cc1 | / | 22.7* | 5.0 | -3.5 | 2.3 | -3.6 | 9.5 | 6.0
C[C@@H]1CN([C@H](C)CO)C(=O)c2cccc(NC(=O)Nc3ccc(C(F)(F)F)cc3)c2O[C@H]1CN(C)S(C)(=O)=O | 0.9 | / | / | / | / | / | / | /

Screening data from PubChem.
